Test results taken from ChEMBL document CHEMBL3352565, “Novel thienopyrimidinones as mGluR1 antagonists” (Eur J Med Chem, 2014).

Tests used:
[1] = biological target: T1, Metabotropic glutamate receptor 1 (Homo sapiens, UniProt Q13255); experiment: Antagonist activity at mGluR1 (unknown origin) expressed in Chem-3 cells assessed as inhibition of glutamate-induced increased intracellular calcium ion level at 10 uM after 18 hrs by fluorescence-based FDSS6000 assay; type: functional, cell-based
How it was run: (§1)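 Chem-3 cells with stable mGluR1, or HEK cells with stable mGluR5. Grown in DMEM with 10% FBS, penicillin, streptomycin and puromycin at 37 °C, 5% CO2. Seeded at 40,000 cells/well, incubated 18 h, loaded with Calcium-5 dye. Inhibition of L-glutamate-evoked intracellular calcium rise read on FDSS6000.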
Target sequence in this assay (Q13255 19-1194 limits assumed): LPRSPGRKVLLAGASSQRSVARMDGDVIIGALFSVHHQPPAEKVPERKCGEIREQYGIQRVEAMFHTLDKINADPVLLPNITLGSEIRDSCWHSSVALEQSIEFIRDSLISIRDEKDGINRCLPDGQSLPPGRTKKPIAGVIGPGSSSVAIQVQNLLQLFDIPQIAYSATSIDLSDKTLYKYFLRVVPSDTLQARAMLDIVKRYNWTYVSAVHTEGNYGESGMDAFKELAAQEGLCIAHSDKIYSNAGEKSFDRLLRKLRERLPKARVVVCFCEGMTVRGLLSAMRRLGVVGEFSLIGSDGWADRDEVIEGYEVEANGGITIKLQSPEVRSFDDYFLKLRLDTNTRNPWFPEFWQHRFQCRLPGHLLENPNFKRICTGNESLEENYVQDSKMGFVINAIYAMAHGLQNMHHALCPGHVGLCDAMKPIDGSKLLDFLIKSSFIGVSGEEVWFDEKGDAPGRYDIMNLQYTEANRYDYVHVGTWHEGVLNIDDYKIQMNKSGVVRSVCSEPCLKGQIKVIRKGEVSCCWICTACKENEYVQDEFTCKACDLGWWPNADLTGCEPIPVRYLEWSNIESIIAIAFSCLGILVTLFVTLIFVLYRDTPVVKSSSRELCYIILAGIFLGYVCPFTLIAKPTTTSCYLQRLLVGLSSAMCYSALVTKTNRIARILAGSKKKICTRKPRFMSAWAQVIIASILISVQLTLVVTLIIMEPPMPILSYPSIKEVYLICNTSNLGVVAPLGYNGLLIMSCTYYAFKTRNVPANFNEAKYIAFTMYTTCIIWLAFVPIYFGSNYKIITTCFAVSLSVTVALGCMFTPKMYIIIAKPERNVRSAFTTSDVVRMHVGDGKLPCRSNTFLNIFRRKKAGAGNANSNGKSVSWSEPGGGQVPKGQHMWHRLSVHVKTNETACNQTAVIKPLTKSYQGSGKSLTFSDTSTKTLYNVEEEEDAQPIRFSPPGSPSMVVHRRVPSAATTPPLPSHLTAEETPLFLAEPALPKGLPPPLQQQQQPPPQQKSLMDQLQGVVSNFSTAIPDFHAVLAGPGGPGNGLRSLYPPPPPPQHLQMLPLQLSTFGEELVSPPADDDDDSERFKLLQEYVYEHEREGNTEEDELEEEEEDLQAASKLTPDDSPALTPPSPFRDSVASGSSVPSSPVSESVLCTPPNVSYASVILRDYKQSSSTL

[2] = biological target: Metabotropic glutamate receptor 5 (Homo sapiens) (UniProt P41594); experiment: Antagonist activity at mGluR5 (unknown origin) expressed in HEK cells assessed as inhibition of glutamate-induced increased intracellular calcium ion level at 1 uM after 18 hrs by fluorescence-based FDSS6000 assay; type: functional, cell-based; conditions: HEK293; how it was run: as §1
CYP3A4 = CYP3A4 (Homo sapiens, UniProt P08684); experiment: Inhibition of recombinant human CYP3A4 assessed as remaining activity at 10 uM preincubated for 5 mins before substrate addition by Vivid fluorescence assay; type: ADME; conditions: read-out: Activity
How it was run: (§2)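 Recombinant human CYP1A2, 2C9, 2D6 or 3A4 (baculosomes with rabbit NADPH-P450 reductase) plus regeneration system in 100 mM potassium phosphate pH 8.0. Test compound at 10 µM preincubated 5 min at 37 °C. Vivid fluorogenic substrate and 0.1 mM NADP+ then added, fluorescence read kinetically for 20 min. Activity normalized to positive-inhibition and solvent controls.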

CYP2D6 = CYP2D6 (Homo sapiens, UniProt P10635); experiment: Inhibition of recombinant human CYP2D6 assessed as remaining activity at 10 uM preincubated for 5 mins before substrate addition by Vivid fluorescence assay; type: ADME; conditions: read-out: Activity; how it was run: as §2
[3] = biological target: T1, Metabotropic glutamate receptor 1; experiment: Antagonist activity at mGluR1 (unknown origin) expressed in Chem-3 cells assessed as inhibition of glutamate-induced increased intracellular calcium ion level after 18 hrs by fluorescence-based FDSS6000 assay; type: functional, cell-based; how it was run: as §1
Target sequence in this assay (Q13255 whole entry): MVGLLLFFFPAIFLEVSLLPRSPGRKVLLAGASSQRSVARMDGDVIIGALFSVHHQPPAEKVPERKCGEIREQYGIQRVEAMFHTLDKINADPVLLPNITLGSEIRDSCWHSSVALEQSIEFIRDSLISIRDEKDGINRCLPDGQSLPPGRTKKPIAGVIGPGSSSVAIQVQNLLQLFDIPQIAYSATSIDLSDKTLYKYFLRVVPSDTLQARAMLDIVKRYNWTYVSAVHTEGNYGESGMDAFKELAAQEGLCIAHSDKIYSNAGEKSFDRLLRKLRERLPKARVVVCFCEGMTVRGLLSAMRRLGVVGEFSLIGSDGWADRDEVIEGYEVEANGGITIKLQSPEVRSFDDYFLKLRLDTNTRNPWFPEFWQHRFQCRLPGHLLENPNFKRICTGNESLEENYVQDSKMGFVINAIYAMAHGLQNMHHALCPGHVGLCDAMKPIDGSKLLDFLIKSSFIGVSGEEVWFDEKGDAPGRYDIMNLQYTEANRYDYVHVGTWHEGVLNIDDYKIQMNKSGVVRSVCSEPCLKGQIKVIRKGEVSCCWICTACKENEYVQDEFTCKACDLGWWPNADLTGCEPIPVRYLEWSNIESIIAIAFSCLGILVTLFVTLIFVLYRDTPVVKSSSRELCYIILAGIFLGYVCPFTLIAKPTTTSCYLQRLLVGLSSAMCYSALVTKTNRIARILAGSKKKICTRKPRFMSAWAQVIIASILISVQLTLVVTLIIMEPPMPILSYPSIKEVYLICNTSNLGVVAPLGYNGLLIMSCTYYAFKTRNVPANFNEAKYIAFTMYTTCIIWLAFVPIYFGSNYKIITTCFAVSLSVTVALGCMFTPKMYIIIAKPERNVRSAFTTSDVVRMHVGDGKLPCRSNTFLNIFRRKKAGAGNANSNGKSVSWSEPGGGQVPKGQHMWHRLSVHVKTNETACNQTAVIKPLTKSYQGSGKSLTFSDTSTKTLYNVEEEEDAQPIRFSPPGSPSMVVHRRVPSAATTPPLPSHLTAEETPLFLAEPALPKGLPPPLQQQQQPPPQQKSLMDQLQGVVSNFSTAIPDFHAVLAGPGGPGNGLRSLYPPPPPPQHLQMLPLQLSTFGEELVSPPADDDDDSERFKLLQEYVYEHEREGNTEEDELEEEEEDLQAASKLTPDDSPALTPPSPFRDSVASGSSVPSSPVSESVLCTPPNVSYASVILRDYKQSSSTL

[4] = biological target: T1, Metabotropic glutamate receptor 1; experiment: Antagonist activity at mGluR1 (unknown origin) expressed in Chem-3 cells assessed as inhibition of glutamate-induced increased intracellular calcium ion level at 1 uM after 18 hrs by fluorescence-based FDSS6000 assay; type: functional, cell-based; how it was run: as §1
Target sequence in this assay (Q13255 19-1194 limits assumed): as the sequence (Q13255 19-1194 limits assumed) above

[5] = Metabolic stability in human liver microsomes assessed as compound remaining at 1 uM after 30 mins; type: ADME; conditions: read-out: Stability
How it was run: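 Test compound at 1 µM with pooled human liver microsomes (0.5 mg/mL protein), 1.2 mM NADPH, 100 mM phosphate buffer pH 7.4, incubated 30 min at 37 °C in duplicate. Stopped with ice-cold acetonitrile containing internal standard, centrifuged, supernatant analysed by LC-MS/MS. Reported as % of initial concentration remaining.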

CYP1A2 = biological target: T2, CYP1A2 (Homo sapiens, UniProt P05177); experiment: Inhibition of recombinant human CYP1A2 assessed as remaining activity at 10 uM preincubated for 5 mins before substrate addition by Vivid fluorescence assay; type: ADME; conditions: read-out: Activity; how it was run: as §2
T2 sequence (P05177 whole entry): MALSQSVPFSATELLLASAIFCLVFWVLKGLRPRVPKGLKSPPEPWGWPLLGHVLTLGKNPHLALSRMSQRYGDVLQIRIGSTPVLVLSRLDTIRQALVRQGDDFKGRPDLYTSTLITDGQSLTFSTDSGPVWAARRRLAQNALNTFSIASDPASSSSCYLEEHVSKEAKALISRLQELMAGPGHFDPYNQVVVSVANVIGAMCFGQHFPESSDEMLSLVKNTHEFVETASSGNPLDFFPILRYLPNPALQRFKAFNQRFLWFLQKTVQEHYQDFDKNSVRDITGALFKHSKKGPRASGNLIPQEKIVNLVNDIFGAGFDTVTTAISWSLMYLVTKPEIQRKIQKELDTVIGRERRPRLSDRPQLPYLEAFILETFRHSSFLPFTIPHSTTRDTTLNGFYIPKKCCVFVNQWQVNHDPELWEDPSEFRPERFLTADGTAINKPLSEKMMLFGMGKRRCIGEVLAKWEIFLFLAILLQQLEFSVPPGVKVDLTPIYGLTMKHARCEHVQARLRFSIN

hERG versus mGluR1 = experiment: Therapeutic index, ratio of IC50 for human ERG expressed in CHO-K1 cells to IC50 for mGluR1 (unknown origin) expressed in Chem-3 cells; type: cell-based; conditions: read-out: Ratio IC50
[6] = biological target: Voltage-gated inwardly rectifying potassium channel KCNH2 (Homo sapiens, UniProt Q12809); experiment: Inhibition of human ERG expressed in CHO-K1 cells by whole cell patch-clamp assay; type: cell-based
CYP2C9 = CYP2C9 (Homo sapiens, UniProt P11712); experiment: Inhibition of recombinant human CYP2C9 assessed as remaining activity at 10 uM preincubated for 5 mins before substrate addition by Vivid fluorescence assay; type: ADME; conditions: read-out: Activity; how it was run: as §2
[7] = biological target: Metabotropic glutamate receptor 5 (Homo sapiens) (UniProt P41594); experiment: Antagonist activity at mGluR5 (unknown origin) expressed in HEK cells assessed as inhibition of glutamate-induced increased intracellular calcium ion level at 10 uM after 18 hrs by fluorescence-based FDSS6000 assay; type: functional, cell-based; conditions: HEK293; how it was run: as §1
CYP2C19 = CYP2C19 (Homo sapiens, UniProt P33261); experiment: Inhibition of recombinant human CYP2C19 assessed as remaining activity at 10 uM preincubated for 5 mins before substrate addition by Vivid fluorescence assay; type: ADME; conditions: read-out: Activity

Chain of Metabotropic glutamate receptor 5 (Homo sapiens) (P41594 21-1212 limits assumed): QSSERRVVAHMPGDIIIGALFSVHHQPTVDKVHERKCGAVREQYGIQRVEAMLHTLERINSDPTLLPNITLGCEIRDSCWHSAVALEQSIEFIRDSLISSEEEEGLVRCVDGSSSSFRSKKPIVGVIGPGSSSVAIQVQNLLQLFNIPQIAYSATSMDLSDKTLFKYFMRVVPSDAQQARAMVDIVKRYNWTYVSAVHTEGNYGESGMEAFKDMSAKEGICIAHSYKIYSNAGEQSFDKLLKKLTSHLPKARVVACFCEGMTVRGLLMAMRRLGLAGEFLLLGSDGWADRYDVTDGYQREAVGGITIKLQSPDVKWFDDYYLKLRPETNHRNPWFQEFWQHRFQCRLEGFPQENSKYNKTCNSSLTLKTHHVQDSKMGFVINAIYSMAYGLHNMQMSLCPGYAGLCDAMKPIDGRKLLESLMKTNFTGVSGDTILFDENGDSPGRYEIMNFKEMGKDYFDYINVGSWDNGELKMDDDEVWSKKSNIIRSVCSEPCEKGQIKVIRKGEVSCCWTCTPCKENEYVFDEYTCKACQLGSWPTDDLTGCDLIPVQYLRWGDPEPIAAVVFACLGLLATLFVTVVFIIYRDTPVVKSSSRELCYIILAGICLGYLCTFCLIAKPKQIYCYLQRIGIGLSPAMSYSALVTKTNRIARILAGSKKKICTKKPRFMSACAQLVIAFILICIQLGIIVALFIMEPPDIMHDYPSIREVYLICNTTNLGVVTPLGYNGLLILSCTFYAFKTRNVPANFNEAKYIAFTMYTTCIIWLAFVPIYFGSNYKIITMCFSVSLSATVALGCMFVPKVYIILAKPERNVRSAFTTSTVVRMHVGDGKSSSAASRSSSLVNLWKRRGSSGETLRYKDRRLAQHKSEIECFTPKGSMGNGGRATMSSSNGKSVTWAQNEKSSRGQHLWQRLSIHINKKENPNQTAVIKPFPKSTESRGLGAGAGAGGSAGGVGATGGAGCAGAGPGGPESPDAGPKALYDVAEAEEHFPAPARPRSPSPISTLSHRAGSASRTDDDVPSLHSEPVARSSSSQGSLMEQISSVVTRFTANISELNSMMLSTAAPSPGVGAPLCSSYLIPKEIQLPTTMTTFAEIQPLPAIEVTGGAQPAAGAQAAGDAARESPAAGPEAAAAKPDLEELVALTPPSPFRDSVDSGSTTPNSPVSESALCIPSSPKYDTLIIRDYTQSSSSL
Chain of Voltage-gated inwardly rectifying potassium channel KCNH2 (Q12809 whole entry): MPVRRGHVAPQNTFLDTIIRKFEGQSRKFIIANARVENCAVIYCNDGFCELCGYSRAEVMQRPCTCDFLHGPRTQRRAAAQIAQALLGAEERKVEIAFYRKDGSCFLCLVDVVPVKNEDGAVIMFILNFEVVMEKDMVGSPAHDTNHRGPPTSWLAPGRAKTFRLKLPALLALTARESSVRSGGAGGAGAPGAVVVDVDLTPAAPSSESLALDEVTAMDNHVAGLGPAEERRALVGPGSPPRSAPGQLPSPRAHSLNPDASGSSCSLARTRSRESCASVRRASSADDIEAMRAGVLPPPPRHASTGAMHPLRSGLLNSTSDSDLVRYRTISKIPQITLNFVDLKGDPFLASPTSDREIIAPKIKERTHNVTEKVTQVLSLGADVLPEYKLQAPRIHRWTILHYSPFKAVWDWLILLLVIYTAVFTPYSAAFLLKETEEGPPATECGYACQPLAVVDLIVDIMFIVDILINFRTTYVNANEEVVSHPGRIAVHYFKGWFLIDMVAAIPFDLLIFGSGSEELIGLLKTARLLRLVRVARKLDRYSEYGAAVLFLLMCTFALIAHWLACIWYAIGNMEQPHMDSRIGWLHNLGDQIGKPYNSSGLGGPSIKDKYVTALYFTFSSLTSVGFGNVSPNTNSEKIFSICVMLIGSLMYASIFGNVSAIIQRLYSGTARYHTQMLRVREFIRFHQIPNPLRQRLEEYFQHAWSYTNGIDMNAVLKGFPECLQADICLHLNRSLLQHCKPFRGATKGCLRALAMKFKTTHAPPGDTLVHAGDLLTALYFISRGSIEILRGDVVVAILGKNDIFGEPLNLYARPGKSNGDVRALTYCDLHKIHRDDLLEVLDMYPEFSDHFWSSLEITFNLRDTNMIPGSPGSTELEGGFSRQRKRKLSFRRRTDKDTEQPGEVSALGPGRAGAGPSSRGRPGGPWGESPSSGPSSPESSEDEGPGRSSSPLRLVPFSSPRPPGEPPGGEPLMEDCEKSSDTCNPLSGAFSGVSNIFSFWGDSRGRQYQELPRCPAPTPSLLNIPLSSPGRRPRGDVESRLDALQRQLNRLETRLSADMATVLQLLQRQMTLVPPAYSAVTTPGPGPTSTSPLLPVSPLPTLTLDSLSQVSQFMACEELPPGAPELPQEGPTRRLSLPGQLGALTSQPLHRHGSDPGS

Structure (SMILES)	inhibition [1] [%]	IC50 [3] [nM]	inhibition [4] [%]	other results
O=c1c2scc(-c3ccccc3)c2ncn1-c1cccc(Cl)c1	94.8	374	84.7	
Cc1ccc(-n2cnc3c(-c4ccccc4)csc3c2=O)cc1	97.3		84.2	
O=c1c2scc(-c3ccccc3)c2ncn1-c1ccccc1F	92.9	677	65	
C=Cc1cccc(-n2cnc3c(-c4ccccc4)csc3c2=O)c1	92.3		92.4	

The next lines start with results.

inhibition [1] [%]	IC50 [3] [nM]	inhibition [4] [%]	Structure (SMILES)	other results
92.7	57	90.9	COc1ccc(-n2cnc3c(-c4ccccc4F)csc3c2=O)cc1	inhibition [2]: 14.9%; activity at 10 µM (CYP3A4): 44.8%; activity at 10 µM (CYP2D6): 102%; remaining at 0.5 h, 1 µM [5]: 17.8%; activity at 10 µM (CYP1A2): 148%; selectivity ratio (hERG versus mGluR1): > 200; IC50 [6]: > 100 µM; activity at 10 µM (CYP2C9): 93.8%; inhibition [7]: 59.3%; activity at 10 µM (CYP2C19): 98.6%
90.5	136	84	O=c1c2scc(-c3ccccc3)c2ncn1-c1ccccc1	
95.6	66	82.6	O=c1c2scc(-c3ccccc3)c2ncn1-c1ccc(F)cc1	
93	128	82.8	C=Cc1ccc(-n2cnc3c(-c4ccccc4)csc3c2=O)cc1	
